Test results from ChEMBL document CHEMBL3414559, “Novel C-4 heteroaryl 13-cis-retinamide Mnk/AR degrading agents inhibit cell proliferation and migration and induce apoptosis in human breast and prostate cancer cells and suppress growth of MDA-MB-231 human breast and CWR22Rv1 human prostate tumor xenografts in mice” (J Med Chem, 2015).

Assays:
Format in all cases: functional
MDA-MB-468 = assay: Growth inhibition of human MDA-MB-468 cells at 10 uM by MTT assay; details: read-out: GI
MDA-MB-231 [1] = assay: Growth inhibition of human MDA-MB-231 cells at 10 uM by MTT assay; details: read-out: GI
MCF7 = assay: Growth inhibition of human MCF7 cells at 10 uM by MTT assay; details: read-out: GI
[2] = Growth inhibition of human SKBR3 cells at 10 uM by MTT assay; details: SK-BR-3, read-out: GI
MDA-MB-231 [3] = assay: Antitumor activity against human MDA-MB-231 cells xenografted in SCID mouse assessed as inhibition of tumor growth at 20 mg/kg, ip dosed once daily for 5 days per week for 28 days; details: MDA-MB-231, ip, in the assay text read “athymic nude mouse” for “SCID mouse”, route intraperitoneal, read-out: TGI
Outline: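 Athymic nude female mice with subcutaneous MDA-MB-231 tumors (10 × 10⁶ cells; ~100 mm³ at randomization, n = 6/group) dosed ip once daily, 5 days/week for 28 days, in 40% β-cyclodextrin/ddH₂O; vehicle controls. %T/C computed as median tumor volume treated vs control at day 28 × 100. Body weight monitored.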

SMILES	inhibition of growth at 10 µM (MDA-MB-468) [%]	inhibition of growth at 10 µM (MDA-MB-231 [1]) [%]	inhibition of growth at 10 µM (MCF7) [%]	inhibition of growth at 10 µM [2] [%]	inhibition in vivo at 20 mg/kg (MDA-MB-231 [3]) [%]
CC1=C(/C=C/C(C)=C/C=C/C(C)=C\C(=O)NCc2ccc(O)cc2)C(C)(C)CC=C1c1cccnc1	≥ 40	≥ 40	≥ 40	≥ 40	–
COc1cccc(C2=CCC(C)(C)C(/C=C/C(C)=C/C=C/C(C)=C\C(=O)NCCc3ccc(O)cc3)=C2C)c1	≥ 40	≥ 40	≥ 40	≥ 40	–
COc1cccc(C2=CCC(C)(C)C(/C=C/C(C)=C/C=C/C(C)=C\C(=O)NCc3ccc(O)cc3)=C2C)c1	≥ 40	≥ 40	≥ 40	≥ 40	–
CC1=C(/C=C/C(C)=C/C=C/C(C)=C/C(=O)Nc2ccc(F)cc2)C(C)(C)CCC1n1ccnc1 (stereo not drawn)	–	–	–	–	97
